Data taken from ChEMBL document CHEMBL1833921, “Synthesis and biological evaluation of phenstatin metabolites” (Bioorg Med Chem, 2011).

How the values were obtained:
MCF7 [1] = assay: Cytotoxicity against human MCF7 cells assessed as growth inhibition at 10^-5 M after 48 hrs by sulforhodamine B assay; type: functional; details: MCF7, 48 h, read-out: GI
CAKI-1 = assay: Cytotoxicity against human Caki1 cells assessed as growth inhibition at 10^-5 M after 48 hrs by sulforhodamine B assay; type: functional; details: CAKI-1, 48 h, read-out: GI
NCI-H322M = assay: Cytotoxicity against human NCI-H322M cells assessed as growth inhibition at 10^-5 M after 48 hrs by sulforhodamine B assay; type: functional; details: read-out: GI
SK-MEL-28 = assay: Cytotoxicity against human SK-MEL-28 cells assessed as growth inhibition at 10^-5 M after 48 hrs by sulforhodamine B assay; type: functional; details: SK-MEL-28, 48 h, read-out: GI
SF-268 = assay: Cytotoxicity against human SF268 cells assessed as growth inhibition at 10^-5 M after 48 hrs by sulforhodamine B assay; type: functional; details: SF-268, 48 h, read-out: GI
OVCAR-4 = assay: Cytotoxicity against human OVCAR4 cells assessed as growth inhibition at 10^-5 M after 48 hrs by sulforhodamine B assay; type: functional; details: OVCAR-4, 48 h, read-out: GI
NCI-H522 = assay: Cytotoxicity against human NCI-H522 cells assessed as growth inhibition at 10^-5 M after 48 hrs by sulforhodamine B assay; type: functional; details: NCI-H522, 48 h, read-out: GI
SK-MEL-2 = assay: Cytotoxicity against human SK-MEL-2 cells assessed as growth inhibition at 10^-5 M after 48 hrs by sulforhodamine B assay; type: functional; details: SK-MEL-2, 48 h, read-out: GI
HCC 2998 = assay: Cytotoxicity against human HCC2998 cells assessed as growth inhibition at 10^-5 M after 48 hrs by sulforhodamine B assay; type: functional; details: HCC 2998, 48 h, read-out: GI
DU-145 [2] = assay: Cytotoxicity against human DU145 cells assessed as growth inhibition at 10^-5 M after 48 hrs by sulforhodamine B assay; type: functional; details: DU-145, 48 h, read-out: GI
HL-60(TB) = assay: Cytotoxicity against human HL-60(TB) cells assessed as growth inhibition at 10^-5 M after 48 hrs by sulforhodamine B assay; type: functional; details: HL-60, 48 h, read-out: GI
KM12 = assay: Cytotoxicity against human KM12 cells assessed as growth inhibition at 10^-5 M after 48 hrs by sulforhodamine B assay; type: functional; details: KM12, 48 h, read-out: GI
M14 = assay: Cytotoxicity against human M14 cells assessed as growth inhibition at 10^-5 M after 48 hrs by sulforhodamine B assay; type: functional; details: M14, 48 h, read-out: GI
UACC-62 = assay: Cytotoxicity against human UACC62 cells assessed as growth inhibition at 10^-5 M after 48 hrs by sulforhodamine B assay; type: functional; details: UACC-62, 48 h, read-out: GI
OVCAR-3 [3] = assay: Cytotoxicity against human OVCAR3 cells assessed as growth inhibition at 10^-5 M after 48 hrs by sulforhodamine B assay; type: functional; details: OVCAR-3, 48 h, read-out: GI
HCT-15 = assay: Cytotoxicity against human HCT15 cells assessed as growth inhibition at 10^-5 M after 48 hrs by sulforhodamine B assay; type: functional; details: HCT-15, 48 h, read-out: GI
NCI-H460 [4] = assay: Cytotoxicity against human NCI-H460 cells assessed as growth inhibition at 10^-5 M after 48 hrs by sulforhodamine B assay; type: functional; details: NCI-H460, 48 h, read-out: GI
SN12C = assay: Cytotoxicity against human SN12C cells assessed as growth inhibition at 10^-5 M after 48 hrs by sulforhodamine B assay; type: functional; details: read-out: GI
MDA-MB-468 = assay: Cytotoxicity against human MDA-MB-468 cells assessed as growth inhibition at 10^-5 M after 48 hrs by sulforhodamine B assay; type: functional; details: MDA-MB-468, 48 h, read-out: GI
UO-31 = assay: Cytotoxicity against human UO31 cells assessed as growth inhibition at 10^-5 M after 48 hrs by sulforhodamine B assay; type: functional; details: UO-31, 48 h, read-out: GI
CCRF-CEM = assay: Cytotoxicity against human CCRF-CEM cells assessed as growth inhibition at 10^-5 M after 48 hrs by sulforhodamine B assay; type: functional; details: read-out: GI
SF-539 = assay: Cytotoxicity against human SF539 cells assessed as growth inhibition at 10^-5 M after 48 hrs by sulforhodamine B assay; type: functional; details: SF-539, 48 h, read-out: GI
HCT-116 = assay: Cytotoxicity against human HCT116 cells assessed as growth inhibition at 10^-5 M after 48 hrs by sulforhodamine B assay; type: functional; details: HCT-116, 48 h, read-out: GI
[5] = Inhibition of bovine brain tubulin polymerization after 30 mins by turbidimetry analysis; parameters: species or system Bos taurus
Summary of the method: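 Lyophilized bovine brain tubulin (97%) reconstituted to 5 mg/mL in 80 mM PIPES pH 6.9, 2 mM MgCl₂, 0.5 mM EGTA, 1.0 mM GTP and 5% glycerol. Compound in DMSO was added to this solution in a quartz cuvette at 0 °C. Assembly was followed as the rise in absorbance at 340 nm at 37 °C. IC₅₀ is the molar concentration halving the extent of assembly after 30 min.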

MDA-MB-231 = assay: Cytotoxicity against human MDA-MB-231/ATCC cells assessed as growth inhibition at 10^-5 M after 48 hrs by sulforhodamine B assay; type: functional; details: MDA-MB-231, 48 h, read-out: GI
NCI/ADR-RES = assay: Cytotoxicity against human NCI/ADR-RES cells assessed as growth inhibition at 10^-5 M after 48 hrs by sulforhodamine B assay; type: functional; details: read-out: GI
SK-OV-3 = assay: Cytotoxicity against human SKOV3 cells assessed as growth inhibition at 10^-5 M after 48 hrs by sulforhodamine B assay; type: functional; details: SK-OV-3, 48 h, read-out: GI
COLO 205 [6] = assay: Cytotoxicity against human COLO205 cells assessed as growth inhibition at 10^-5 M after 48 hrs by sulforhodamine B assay; type: functional; details: COLO 205, 48 h, read-out: GI
EKVX = assay: Cytotoxicity against human EKVX cells assessed as growth inhibition at 10^-5 M after 48 hrs by sulforhodamine B assay; type: functional; details: read-out: GI
A549 [7] = assay: Cytotoxicity against human A549/ATCC cells assessed as growth inhibition at 10^-5 M after 48 hrs by sulforhodamine B assay; type: functional; details: A549, 48 h, read-out: GI
MDA-MB-435 = assay: Cytotoxicity against human MDA-MB-435 cells assessed as growth inhibition at 10^-5 M after 48 hrs by sulforhodamine B assay; type: functional; details: MDA-MB-435, 48 h, read-out: GI
RXF 393 = assay: Cytotoxicity against human RXF393 cells assessed as growth inhibition at 10^-5 M after 48 hrs by sulforhodamine B assay; type: functional; details: RXF 393, 48 h, read-out: GI
K562 = assay: Cytotoxicity against human K562 cells assessed as growth inhibition at 10^-5 M after 48 hrs by sulforhodamine B assay; type: functional; details: K562, 48 h, read-out: GI
Hs-578T = assay: Cytotoxicity against human HS578T cells assessed as growth inhibition at 10^-5 M after 48 hrs by sulforhodamine B assay; type: functional; details: read-out: GI
SF-295 [8] = assay: Cytotoxicity against human SF295 cells assessed as growth inhibition at 10^-5 M after 48 hrs by sulforhodamine B assay; type: functional; details: SF-295, 48 h, read-out: GI
OVCAR-5 = assay: Cytotoxicity against human OVCAR5 cells assessed as growth inhibition at 10^-5 M after 48 hrs by sulforhodamine B assay; type: functional; details: OVCAR-5, 48 h, read-out: GI
[9] = Solubility in water; type: physicochemical; details: buffer
A549 [10] = assay: Cytotoxicity against human A549 cells after 48 hrs by sulforhodamine B assay; type: functional; details: A549, 48 h
DU-145 [11] = assay: Cytotoxicity against human DU145 cells after 48 hrs by sulforhodamine B assay; type: functional; details: DU-145, 48 h
SF-295 [12] = assay: Cytotoxicity against human SF295 cells after 48 hrs by sulforhodamine B assay; type: functional; details: SF-295, 48 h
A498 = assay: Cytotoxicity against human A498 cells after 48 hrs by sulforhodamine B assay; type: functional; details: A498, 48 h
HL-60 = assay: Cytotoxicity against human HL60 cells after 48 hrs by sulforhodamine B assay; type: functional; details: HL-60, 48 h
HT-29 = assay: Cytotoxicity against human HT29 cells after 48 hrs by sulforhodamine B assay; type: functional; details: HT-29, 48 h
NCI-H460 [13] = assay: Cytotoxicity against human NCI-H460 cells after 48 hrs by sulforhodamine B assay; type: functional; details: NCI-H460, 48 h
COLO 205 [14] = assay: Cytotoxicity against human COLO205 cells after 48 hrs by sulforhodamine B assay; type: functional; details: COLO 205, 48 h
MCF7 [15] = assay: Cytotoxicity against human MCF7 cells after 48 hrs by sulforhodamine B assay; type: functional; details: MCF7, 48 h
OVCAR-3 [16] = assay: Cytotoxicity against human OVCAR3 cells after 48 hrs by sulforhodamine B assay; type: functional; details: OVCAR-3, 48 h

COc1cc2c(c(O)c1OC)C(=O)c1cc(OC)c(OC)c(OC)c1C2=O
inhibition of growth at 10 µM (MCF7 [1]): 26.7%
inhibition of growth at 10 µM (CAKI-1): 7.07%
inhibition of growth at 10 µM (NCI-H322M): 0%
inhibition of growth at 10 µM (SK-MEL-28): 15%
inhibition of growth at 10 µM (SF-268): 22.2%
inhibition of growth at 10 µM (OVCAR-4): 60.2%
inhibition of growth at 10 µM (NCI-H522): 29.5%
inhibition of growth at 10 µM (SK-MEL-2): 0%
inhibition of growth at 10 µM (HCC 2998): 0%
inhibition of growth at 10 µM (DU-145 [2]): 7.83%
inhibition of growth at 10 µM (HL-60(TB)): 6.14%
inhibition of growth at 10 µM (KM12): 0%
inhibition of growth at 10 µM (M14): 0%
inhibition of growth at 10 µM (UACC-62): 6.13%
inhibition of growth at 10 µM (OVCAR-3 [3]): 0%
inhibition of growth at 10 µM (HCT-15): 0%
inhibition of growth at 10 µM (NCI-H460 [4]): 9.33%
inhibition of growth at 10 µM (SN12C): 8.73%
inhibition of growth at 10 µM (MDA-MB-468): 22.4%
inhibition of growth at 10 µM (UO-31): 0%
inhibition of growth at 10 µM (CCRF-CEM): 0%
inhibition of growth at 10 µM (SF-539): 16.2%
inhibition of growth at 10 µM (HCT-116): 11.8%
IC50 [5]: > 100000 nM
inhibition of growth at 10 µM (MDA-MB-231): 21.3%
inhibition of growth at 10 µM (NCI/ADR-RES): 20.3%
inhibition of growth at 10 µM (SK-OV-3): 9.78%
inhibition of growth at 10 µM (COLO 205 [6]): 0%
inhibition of growth at 10 µM (EKVX): 13.5%
inhibition of growth at 10 µM (A549 [7]): 26.1%
inhibition of growth at 10 µM (MDA-MB-435): 16.9%
inhibition of growth at 10 µM (RXF 393): 2.66%
inhibition of growth at 10 µM (K562): 0%
inhibition of growth at 10 µM (Hs-578T): 16.9%
inhibition of growth at 10 µM (SF-295 [8]): 37.9%
inhibition of growth at 10 µM (OVCAR-5): 7.52%

COc1ccc(C(=O)c2cc(OC)c(OC)c(OC)c2)cc1OP(=O)([O-])[O-].[Na+].[Na+]
solubility [9]: soluble

COc1ccc(C(=O)c2cc(OC)c(OC)c(OC)c2)cc1O [PHENSTATIN]
solubility [9]: soluble
GI50 (A549 [10]): 290 nM
GI50 (DU-145 [11]): 34 nM
GI50 (SF-295 [12]): 52 nM
GI50 (A498): 380 nM
GI50 (HL-60): 31 nM
GI50 (HT-29): 1800 nM
IC50 [5]: 15000 nM
GI50 (NCI-H460 [13]): 5.7 nM
GI50 (COLO 205 [14]): 4860 nM
GI50 (MCF7 [15]): 34 nM
GI50 (OVCAR-3 [16]): 2.3 nM
